Test results taken from article PMC10203274 (Plant Communications, 2022).
Positions count from the first letter of the chain named.

How the values were obtained:
NbUGT72AY1-R91F = target: T1, NbUGT72AY1-R91F (Nicotiana benthamiana, UniProt A0A8K1ZRH3, R91F); test: UDP-Glo glycosyltransferase assay, kinetics of mutant; format: biochemical
T1 sequence (A0A8K1ZRH3 1-477 R91F): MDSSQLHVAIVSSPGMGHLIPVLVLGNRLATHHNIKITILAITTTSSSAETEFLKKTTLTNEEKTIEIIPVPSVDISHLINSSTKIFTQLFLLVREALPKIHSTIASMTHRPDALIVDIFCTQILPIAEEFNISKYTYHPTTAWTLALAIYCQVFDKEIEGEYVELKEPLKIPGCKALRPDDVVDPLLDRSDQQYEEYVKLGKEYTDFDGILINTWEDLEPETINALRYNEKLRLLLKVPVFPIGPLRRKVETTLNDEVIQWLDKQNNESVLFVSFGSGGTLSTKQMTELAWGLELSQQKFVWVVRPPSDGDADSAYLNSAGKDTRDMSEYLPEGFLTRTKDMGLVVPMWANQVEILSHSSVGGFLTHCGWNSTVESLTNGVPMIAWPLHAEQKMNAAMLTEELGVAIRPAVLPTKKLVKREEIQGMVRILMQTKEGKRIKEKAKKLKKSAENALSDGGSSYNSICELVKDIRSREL

NbUGT72AY1 = target: T2, NbUGT72AY1 (Nicotiana benthamiana, UniProt A0A8K1ZRH3); test: UDP-Glo glycosyltransferase assay, acceptor substrate kinetics; format: biochemical
T2 sequence (A0A8K1ZRH3 1-477): T1 sequence (A0A8K1ZRH3 1-477 R91F) with F91R

Alternaria alternata = conditions: in vitro and in vivo; ref Sun et al., 2014; cited from earlier work
[1] = test system: StUGT72AY2-chimera (Potato-Tobacco-Potato); test: UDP-Glo glycosyltransferase assay, chimeric mutant; format: biochemical, Solanum tuberosum; conditions: Figure 5B and 5D
Procedure, shortened: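 N-terminal GST-fusion enzyme expressed in E. coli BL21(DE3) pLysS (1 mM IPTG, 18°C overnight) and glutathione-eluted. Reaction: 2 μg protein, 100 μM UDP-glucose, and varied acceptor substrate (in DMSO) in 50 mM Tris-HCl pH 7.0, 30°C for 20 min. Stopped with HCl, neutralized with Trizma base, then UDP-Glo luminescence after 30 min dark. Michaelis–Menten or Hill fits from at least three repeats.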

NbUGT72AY1-R91M = target: T3, NbUGT72AY1-R91M (Nicotiana benthamiana, UniProt A0A8K1ZRH3, R91M); test: UDP-Glo glycosyltransferase assay, kinetics of mutant; format: biochemical
T3 sequence (A0A8K1ZRH3 1-477 R91M): T1 sequence (A0A8K1ZRH3 1-477 R91F) with F91M

NbUGT72AY1-R91A = target: T4, NbUGT72AY1-R91A (Nicotiana benthamiana, UniProt A0A8K1ZRH3, R91A); test: as above; format: biochemical
T4 sequence (A0A8K1ZRH3 1-477 R91A): T1 sequence (A0A8K1ZRH3 1-477 R91F) with F91A

What does the source list for `COc1cc2ccc(=O)oc2cc1O` [scopoletin]?
Ki (NbUGT72AY1-R91F): 0.9 ± 0.3 µM; Vi (NbUGT72AY1; Fig S14b series, wild type R91, substrate scopoletin): 4.4 ± 2.3 nmol/min/mg; Vmax (NbUGT72AY1; Figure 5A series, wild type, substrate scopoletin): 264.3 nmol/min/mg; Ki (NbUGT72AY1; Ki, Fig S14b series, wild type R91, substrate scopoletin): 10.7 ± 2.2 µM; Ki (NbUGT72AY1; substrate inhibition (Ki), as stated in the abstract): 4 µM; antifungal activity (Alternaria alternata): strong antifungal activity; enzymatic activity of the chimeric mutant with the substrate [1]: inactive; Ki (NbUGT72AY1-R91M): 27.3 ± 4.2 µM; Vi (NbUGT72AY1-R91M; Fig S14b, mutant R91M, substrate scopoletin): 13.1 ± 6.1 nmol/min/mg; Ki (NbUGT72AY1-R91A): 3.3 ± 0.7 µM
